Assay results from ChEMBL document CHEMBL4152296, “Synthesis, biological evaluation and molecular modeling of novel azaspiro dihydrotriazines as influenza virus inhibitors targeting the host factor dihydrofolate reductase (DHFR)” (Eur J Med Chem, 2018).
pEC50, pKi: −log10 of the molar value. The source made the active and inactive calls. The rule behind the calls is not given here.

Columns and labels:
[1] = tested on: Human immunodeficiency virus; assay: Antiviral activity against HIV after 2 days by luminometric method; format: functional, organism-based; details: Human immunodeficiency virus 1, 48 h
Hepatitis C virus = assay: Antiviral activity against Hepatitis C virus after 2 days by luminometric method; format: functional, organism-based, Hepacivirus hominis; details: 48 h
Dengue virus = assay: Antiviral activity against DENV after 2 days by luminometric method; format: functional, organism-based; details: 48 h
West Nile virus = assay: Antiviral activity against West Nile virus after 2 days by luminometric method; format: functional, organism-based; details: 48 h
[2] = Selectivity index, ratio of CC50 for human Lunet cells to EC50 for HIV; format: toxicity; details: read-out: Ratio CC50/EC50
[3] = Selectivity index, ratio of CC50 for human Lunet cells to EC50 for Hepatitis C virus; format: toxicity; details: read-out: Ratio CC50/EC50
[4] = Selectivity index, ratio of CC50 for human Lunet cells to EC50 for DENV; format: toxicity; details: read-out: Ratio CC50/EC50
[5] = Selectivity index, ratio of CC50 for human Lunet cells to EC50 for West Nile virus; format: toxicity; details: read-out: Ratio CC50/EC50
Influenza A virus = assay: Antiviral activity against Influenza A virus (A/Puerto Rico/8/34(H1N1)) infected in MDCK cells assessed as protection against virus-induced reduction in cell viability after 3 to 6 days by MTS assay; format: functional, organism-based; details: A/Puerto Rico/8/1934(H1N1)
How it was run: (§1)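 MDCK cells seeded at 9000/well and infected one day later (semiconfluent) with 100 CCID50 virus. Medium was FCS-free Ultra MDCK with 2 μg/mL TPCK-trypsin. Serial five-fold compound dilutions (top 100 μM) were added with the virus, followed by 3–6 days at 35 °C. MTS read-out gave % protection versus virus and mock controls. EC50 was interpolated from semi-log curves; mean of two or three experiments.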

Influenza B virus [6] = assay: Antiviral activity against Influenza B virus B/Ned/537/05 infected in MDCK cells assessed as protection against virus-induced reduction in cell viability after 3 to 6 days by MTS assay; format: functional, organism-based; details: B/Ned/537/05, MDCK; how it was run: as §1
[7] = Cytotoxicity against MDCK cells assessed as alterations in normal cell morphology measured after 3 to 6 days by microscopic analysis; format: cell-based, Canis lupus familiaris; details: dog
How it was run: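 Uninfected MDCK cultures in FCS-free Ultra MDCK medium with trypsin received five-fold compound dilutions (up to […]) for 3–6 days at 35 °C. Microscopy scored morphology, and MCC was taken as the lowest concentration causing minimal rounding, shrinking or lysis.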

MDCK = assay: Cytotoxicity against MDCK cells assessed as reduction in cell viability measured after 3 to 6 days by MTS assay; format: cell-based, Canis lupus familiaris; details: dog
How it was run: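 Mock-infected MDCK plates were run in parallel (FCS-free Ultra MDCK medium with TPCK-trypsin) with serial five-fold dilutions up to […], 35 °C for 3–6 days. CC50 was interpolated from semi-log dose-response curves; mean of two or three experiments.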

[8] = tested on: Respiratory syncytial virus; assay: Antiviral activity against Respiratory syncytial virus Long infected in human HeLa cells assessed as inhibition of virus-induced cytopathic effect after 3 to 6 days by MTS based microscopy; format: functional, organism-based
[9] = Cytotoxicity against human HeLa cells assessed as alterations in normal cell morphology measured after 3 to 6 days by microscopic analysis; format: cell-based
How it was run: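 Mock-infected HeLa cultures in 2% FCS medium received serial five-fold dilutions […] for 3–6 days at 37 °C. MCC was the lowest concentration giving microscopically visible minimal change in cell morphology (rounding, shrinking, lysis).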

Vero = assay: Cytotoxicity against African green monkey Vero cells assessed as reduction in cell viability measured after 3 to 6 days by MTS assay; format: cell-based; details: chlorocebus sabaeus
Human alphaherpesvirus 1 = assay: Antiviral activity against Herpes simplex virus type 1 infected in human HEL299 cells assessed as inhibition of virus-induced cytopathic effect after 3 to 6 days by MTS assay; format: functional, organism-based
Human alphaherpesvirus 2 = assay: Antiviral activity against Herpes simplex virus type 2 infected in human HEL299 cells assessed as inhibition of virus-induced cytopathic effect after 3 to 6 days by MTS assay; format: functional, organism-based
Vaccinia virus = assay: Antiviral activity against Vaccinia virus infected in human HEL299 cells assessed as inhibition of virus-induced cytopathic effect after 3 to 6 days by MTS assay; format: functional, organism-based; details: Orthopoxvirus vaccinia
Human adenovirus 2 = assay: Antiviral activity against Human adenovirus type 2 infected in human HEL299 cells assessed as inhibition of virus-induced cytopathic effect after 3 to 6 days by MTS assay; format: functional, organism-based
[10] = tested on: Human immunodeficiency virus; assay: Antiviral activity against HIV; format: functional, organism-based
Human coronavirus 229E = assay: Antiviral activity against Human coronavirus 229E infected in human HEL299 cells assessed as inhibition of virus-induced cytopathic effect after 3 to 6 days by MTS assay; format: functional, organism-based
Human respirovirus 3 = assay: Antiviral activity against Parainfluenza virus 3 infected in African green monkey Vero cells assessed as inhibition of virus-induced cytopathic effect after 3 to 6 days by MTS assay; format: functional, organism-based
[11] = tested on: Vesicular stomatitis virus; assay: Antiviral activity against Vesicular stomatitis virus infected in human HEL299 cells assessed as inhibition of virus-induced cytopathic effect after 3 to 6 days by MTS assay; format: functional, organism-based
Sindbis virus = assay: Antiviral activity against Sindbis virus infected in African green monkey Vero cells assessed as inhibition of virus-induced cytopathic effect after 3 to 6 days by MTS assay; format: functional, organism-based
Yellow fever virus = assay: Antiviral activity against Yellow fever virus infected in African green monkey Vero cells assessed as inhibition of virus-induced cytopathic effect after 3 to 6 days by MTS assay; format: functional, organism-based
Punta Toro virus = assay: Antiviral activity against Punta Toro virus infected in African green monkey Vero cells assessed as inhibition of virus-induced cytopathic effect after 3 to 6 days by MTS assay; format: functional, organism-based
Coxsackievirus B4 = assay: Antiviral activity against Coxsackie B4 virus infected in human HeLa cells assessed as inhibition of virus-induced cytopathic effect after 3 to 6 days by MTS assay; format: functional, organism-based
[12] = tested on: Mammalian orthoreovirus 1; assay: Antiviral activity against Reovirus-1 infected in African green monkey Vero cells assessed as inhibition of virus-induced cytopathic effect after 3 to 6 days by MTS assay; format: functional, organism-based
Dihydrofolate reductase = molecular target: T1, Dihydrofolate reductase (Homo sapiens, UniProt P00374); assay: Binding affinity to human recombinant DHFR using dihydrofolate as substrate after 180 secs by spectrophotometric method
T1 sequence (P00374 whole entry): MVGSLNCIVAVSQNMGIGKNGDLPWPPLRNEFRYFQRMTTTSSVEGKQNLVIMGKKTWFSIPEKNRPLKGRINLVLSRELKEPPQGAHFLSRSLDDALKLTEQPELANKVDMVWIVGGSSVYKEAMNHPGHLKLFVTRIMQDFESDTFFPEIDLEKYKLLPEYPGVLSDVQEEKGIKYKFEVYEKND
How it was run: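 Recombinant human DHFR (0.42 μM) in TES buffer with inhibitor, 60 μM DHF, and 120 μM NADPH added last to start the reaction. Absorbance at 340 nm was followed for 180 s. Six concentrations (1–32 μM) were run in duplicate. IC50 came from Dixon plots assuming competitive inhibition. Ki = IC50/(1+[S]/Km), with DHF Km 5 μM.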

[13] = Selectivity index, ratio of CC50 for MDCK cells to EC50 for Influenza B virus B/Ned/537/05 infected in MDCK cells; format: toxicity, cell-based; details: dog, read-out: Ratio CC50/EC50
How it was run: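 Selectivity index for influenza B in MDCK was calculated as MTS-based CC50 divided by MTS-based EC50, both measured in parallel in the same assay.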

[14] = Selectivity index, ratio of MCC for human HeLa cells to EC50 for Respiratory syncytial virus Long infected in human HeLa cells; format: toxicity, cell-based; details: read-out: Selectivity Index
How it was run: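 Selectivity index for RSV Long in HeLa was calculated as microscopic MCC divided by CPE-based microscopic EC50 from parallel infected and mock-infected cultures.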

[15] = tested on: Respiratory syncytial virus; assay: Potency index, ratio of ribavirin EC50 to compound EC50 for Respiratory syncytial virus Long infected in human HeLa cells; format: functional
Influenza B virus [16] = assay: Potency index, ratio of ribavirin EC50 to compound EC50 for Influenza B virus B/Ned/537/05 infected in MDCK cells; format: functional

SMILES | pEC50 (Influenza A virus) | pEC50 (Influenza B virus [6]) | MCC [7] [nM] | CC50 (MDCK) [µM] | pEC50 [8] | MCC [9] [µM] | Activity (Vero) | Activity (Human alphaherpesvirus 1) | Activity (Human alphaherpesvirus 2) | Activity (Vaccinia virus) | Activity (Human adenovirus 2) | Activity [10] | Activity (Human coronavirus 229E) | Activity (Human respirovirus 3) | Activity [11] | Activity (Sindbis virus) | Activity (Yellow fever virus) | Activity (Punta Toro virus) | Activity (Coxsackievirus B4) | Activity [12] | other results
Cc1cn(-c2ccc(NC(=O)Nc3ccccc3C)cc2)nn1 |  |  |  |  |  |  |  |  |  |  |  |  |  |  |  |  |  |  |  |  | pEC50 [1]: 4.78 to 6.01; pEC50 (Hepatitis C virus): 4.78 to 6.01; pEC50 (Dengue virus): 4.78 to 6.01; pEC50 (West Nile virus): 4.78 to 6.01; selectivity ratio [2]: 162; selectivity ratio [3]: 162; selectivity ratio [4]: 162; selectivity ratio [5]: 162
CCS(=O)(=O)N1CCC2(CC1)N=C(N)N=C(N)N2CCOC | < 4.00 | 5.52 | > 100000 | > 100 | < 4.00 | > 100 | Non-Toxic | inactive | inactive | inactive | inactive | inactive | inactive | inactive | inactive | inactive | inactive | inactive | inactive | inactive | pKi (Dihydrofolate reductase): 5.85
NC1=NC2(CCN(C(=O)Nc3ccc(F)cc3)CC2)N(c2cccc(Cl)c2)C(N)=N1 | < 4.00 | 6.72 | ≥ 160 | 51 | 5.74 | ≥ 100 | Non-Toxic | inactive | inactive | inactive | inactive | inactive | inactive | inactive | inactive | inactive | inactive | inactive | inactive | inactive | selectivity ratio [13]: 268; selectivity ratio [14]: 56; Ratio EC50 [15]: 3; pKi (Dihydrofolate reductase): 6.28
Cc1ccc(C(=O)N2CCC3(CC2)N=C(N)N=C(N)N3c2cccc(Cl)c2)cc1 | < 4.00 | 6.54 | ≥ 800 | 18 | 6.40 | ≥ 100 | Non-Toxic | inactive | inactive | inactive | inactive | inactive | inactive | inactive | inactive | inactive | inactive | inactive | inactive | inactive | selectivity ratio [13]: 62; Ratio EC50 (Influenza B virus [16]): 11; selectivity ratio [14]: 250; Ratio EC50 [15]: 15; pKi (Dihydrofolate reductase): 6.19
